Results from different studies.
Protocols differ between the studies behind these lines.
Cell line: HL-60
Read-out: cell growth or viability

For `c1ccc(-c2cc(CNc3cccc4cccnc34)on2)cc1`, the IC50 was 79.6 µM (MTS; 72 h).
For `CN1CCc2c(c3ccccc3n2Cc2ccc(C(=O)NO)cc2)C1`, the IC50 was 8.87 µM (CCK-8; 48 h).
For `FC(F)(F)c1cc(OCc2cc(-c3ccccc3)no2)c2ccccc2n1`, the IC50 was greater than 100 µM (MTS; 72 h).
The IC50 of `O=C(CSc1nc2ccccc2s1)N/N=C/c1ccc(OCC(=O)Nc2ccc(Br)cc2)cc1` is reported as greater than 100 µM (MTS; 72 h).
With `COc1ccc(Nc2ncnc3c2ncn3Cc2ccc(C(=O)Nc3ccccc3N)cc2)cc1` the IC50 was 4.12 µM (MTT; 72 h).
With `O=C(CSc1nc2ccccc2s1)N/N=C/c1ccc(OCC(=O)Nc2ccc([N+](=O)[O-])cc2)cc1` the IC50 was 16.1 µM (MTS; 72 h).
`Nc1ccccc1NC(=O)c1ccc(Cn2cnc3c(Nc4ccc(Br)cc4F)ncnc32)cc1` has an IC50 of 0.99 µM (MTT; 72 h).
`O=c1cc(OCc2cc(-c3ccc(C(F)(F)F)cc3)no2)c2ccccc2o1` has an IC50 of greater than 100 µM (MTS; 72 h).
`O=C(NO)c1ccc(Cn2cnc3c(Nc4cccc([N+](=O)[O-])c4)ncnc32)cc1` has an IC50 of 1.86 µM (MTT; 72 h).
With `C=C1C[C@@]23CC[C@H]4[C@@](C)(CCC[C@@]4(C)C(=O)O)[C@@H]2CC[C@@H]1C3` the IC50 was 155 µM (XTT; 75 h).
`O=C(NO)c1ccc(Cn2cnc3c(Nc4ccc(Cl)cc4)ncnc32)cc1` has an IC50 of 0.62 µM (MTT; 72 h).
With `O=C(CSc1nc2ccccc2s1)N/N=C/c1ccc(OCC(=O)Nc2cccc(Cl)c2)cc1` the IC50 was greater than 100 µM (MTS; 72 h).
